An excerpt weighted towards active compounds, which were near 3.1% of everything screened.
Env fusion inh = blocks HIV Env-driven cell-cell fusion; HeLa-JRFL Env/CEM21 cell fusion, luciferase; inhibition, % at 12.3 µM; 1.1% of 360,000 active; AID 651610;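 active = mean replicate inhibition score of at least 50 and every replicate individually at or above 50; inconclusive = only one of the two criteria met; inactive = mean below 50 and not all replicates reaching 50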
FGF22 binding = FGF22 (human) thermal shift binding; 1.5% of 340,000 active; recombinant FGF22 thermal shift, SYPRO orange fluorescence; percent of sucrose octasulfate shift, DMSO zero; AID 651658; activity (Tm shift, normalised), % at 9.99 µM; Q9HCT0;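 active = mean Tm shift, scaled 0 neutral to 100 positive control, at about 1.3% or above, every replicate too, limit read from the data; inconclusive = no clear call, values can overlap the other calls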
Target sequence (Q9HCT0 whole entry, looked up): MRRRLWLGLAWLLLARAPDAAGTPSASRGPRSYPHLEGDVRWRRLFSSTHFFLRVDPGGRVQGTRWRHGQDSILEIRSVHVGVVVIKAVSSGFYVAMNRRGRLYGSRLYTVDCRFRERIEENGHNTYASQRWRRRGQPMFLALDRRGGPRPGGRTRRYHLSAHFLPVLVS
PAX8 reporter = lowers PAX8-driven luciferase in RMG-I cells | 1.2% of 360,000 active | RMG-I TPO-luciferase reporter, SteadyGlo, 24 h | AID 652154 | inhibition, % at 12.6 µM;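 active = mean replicate inhibition at least 60% with every replicate also reaching 60%; inconclusive = only one of the two criteria is met; inactive = mean below 60% and not all replicates reaching 60%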;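 note: luciferase light reporting Pax8 driven TPO promoter activity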
FN deposition inh = fibronectin deposition inhibition; AID 743247; inhibition, % at 12.6 µM; 0.086% of 350,000 active; AH1F fibroblasts, Alexa488-fibronectin deposition fluorescence, overnight;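 active = mean inhibition across replicates of 30% or more, regardless of how many single replicates reach that level; inconclusive = mean under 30% yet at least half of replicates reach 30%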
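Assay system: AH1F fibroblasts / Quantity: 10000 cells per well / Medium: DMEM plus 2% serum, read in PBS / Reagent: labelled fibronectin 24 nM / Dosing: single dose, pinned / Times: 1 h cell attachment, overnight exposure to compound and label / Signal: fluorescence, ex 485 nm, em 525 nm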
EWS-Fli block = blocks EWS/Fli oncoprotein-driven transcription; inhibition, % at 12.6 µM; AID 651661; 0.67% of 350,000 active; A673 NR0B1-luciferase reporter, viability-normalised;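 active = mean inhibition of at least 50% after viability correction, with every replicate also passing that limit; inconclusive = mean reaches 50% but only one of two replicates passes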;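 note: firefly luciferase signal divided by Alamar Blue viability fluorescence both relative to DMSO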
PGC1a acetyl inh = modulators of PGC1a acetylation. inhibition, % at 15.6 µM. 0.17% of 350,000 active. U2OS PGC1a acetylation, AlphaScreen anti-acetyl-lysine; with virally co-expressed GCN5 acetyltransferase;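 active = every replicate shows inhibition of at least 40%; inconclusive = mean inhibition at least 40% but some replicate below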
Large screens that a line does not name were inactive; [ ] = remark or other dose.

CC(C)NC(=O)N(C)C[C@H]1Oc2ncc(C#Cc3ccc(F)cc3)cc2C(=O)N([C@@H](C)CO)C[C@H]1C	none (no result: PAX8 reporter)
CCOC(=O)[C@]12CCCC=C1N(CCC1=CCCCC1)C(=O)[C@H](CC(=O)NCc1ccc(OC)c(OC)c1)C2	Env fusion inh 71 (no result: PGC1a acetyl inh)
O=C(Nc1ccncc1)c1ccc(-c2ccccc2)cc1	FGF22 binding 45 (no result: PGC1a acetyl inh)
C[C@@H]1CN([C@H](C)CO)C(=O)c2cc(NC(=O)CCCN(C)C)ccc2O[C@@H](C)CCCCO[C@H]1CN(C)C(=O)CCCN(C)C	none (no result: Env fusion inh, FGF22 binding, PAX8 reporter)
Cc1ccc2nc(NNC(=O)c3ccc(S(=O)(=O)N4CCc5ccccc5C4)cc3)sc2c1	PAX8 reporter 89.8
C[C@@H]1CN([C@H](C)CO)S(=O)(=O)c2ccc(C#Cc3ccncc3)cc2O[C@@H]1CN(C)C(=O)C1CCC1	none (no result: PAX8 reporter)
CC(=O)Nc1ccc(Nc2nc(-c3sc(C)nc3C)cs2)cc1	none
CC(C)C[C@H](NC(=O)c1[nH]cnc1C(=O)N[C@@H](Cc1ccccc1)C(=O)OC(C)(C)C)C(=O)OC(C)(C)C	PAX8 reporter 68.1
C[C@H]1CN([C@@H](C)CO)C(=O)c2cc(C#Cc3ccccc3F)cnc2O[C@H]1CN(C)C(=O)C1CCC1	none (no result: FN deposition inh)
CCCCC1(Cc2ccc(OC)c([N+](=O)[O-])c2)C(=O)N(c2ccccc2)N(c2ccccc2)C1=O	Env fusion inh 118 (no result: FGF22 binding, EWS-Fli block)
COc1cccc(CC(=O)Nc2cc(S(=O)(=O)N3CCOCC3)ccc2N2CCN(C)CC2)c1	none (no result: Env fusion inh)
O=c1[nH]c2ccccc2nc1/C=C/c1ccc(F)cc1	FGF22 binding 43
C[C@H](CO)N1C[C@H](C)[C@H](CN(C)CC2CC2)Oc2c(NS(=O)(=O)c3cccs3)cccc2C1=O	none (no result: FN deposition inh)
O=C(C[C@@H]1CC[C@H](NC(=O)C2CCOCC2)[C@H](CO)O1)NCC1CC1	none (no result: Env fusion inh, FGF22 binding, PAX8 reporter, FN deposition inh)
COc1cc(OC)cc(-c2c(-c3ccc(F)cc3)c3cc(-c4ccc(OC)nc4)ccc3n2C)c1	none
O=Nc1ccc(O)c2ncccc12	EWS-Fli block 72.3
C[C@H]1CN([C@@H](C)CO)C(=O)c2ccccc2-c2ccccc2CO[C@@H]1CN(C)C(=O)Nc1cccc(C(F)(F)F)c1	Env fusion inh 59[16.7 µM]
CO[C@@H]1CN(C)C(=O)c2ccc(NC(=O)C3CC3)cc2OC[C@H](C)N(C(=O)c2cnccn2)C[C@@H]1C	none (no result: PAX8 reporter)
CCCC(=O)Nc1ccc2c(c1)C(=O)N(C)C[C@@H](OC)[C@@H](C)CN(Cc1nccs1)[C@@H](C)CO2	Env fusion inh 57.6[16.7 µM]
COCC(=O)N(C)C[C@@H]1Oc2cc(C#CC3CCCC3)ccc2S(=O)(=O)N([C@@H](C)CO)C[C@@H]1C	none (no result: FGF22 binding, PAX8 reporter, FN deposition inh)
CCC(Sc1nc(-c2cccc(OC)c2)c(C#N)c(=O)[nH]1)C(=O)Nc1nnc(C(C)C)s1 (stereo unspecified)	FGF22 binding 2.1 (no result: PGC1a acetyl inh)
O=C1CC(c2ccc(O)cc2)Oc2cc(O)cc(O)c21 (stereo unspecified)	none
O=C(NC1=NCCS1)c1ccccc1OCc1ccccc1Cl	FGF22 binding 44 (no result: PGC1a acetyl inh)
CCOC(=O)c1[nH]cnc1N=Nc1c(O)ccc2ccccc12	none (no result: FGF22 binding, EWS-Fli block, PGC1a acetyl inh)
COc1cc(-c2noc(C)c2C#Cc2ccsc2)cc(OC)c1OC	EWS-Fli block 59 (no result: PGC1a acetyl inh)
COc1ccc(NC(=O)Nc2ccc3c(c2)C(=O)N([C@H](C)CO)C[C@@H](C)[C@H](CN(C)S(=O)(=O)c2cn(C)cn2)OCCCC[C@@H](C)O3)cc1	none (no result: FN deposition inh)
COC(=O)Nc1nc2ccc(C(=O)c3cccs3)cc2[nH]1	PAX8 reporter 64, EWS-Fli block 64
COc1ccc(Cn2c(=O)[nH]c3cc(C(=O)NC4CCN(Cc5ccccc5)CC4)ccc32)cc1	Env fusion inh inconclusive
C[C@H](CO)N1C[C@H](C)[C@H](CN(C)C(=O)c2ccc(F)cc2)Oc2ncc(C3=CCCC3)cc2C1=O	none (no result: FN deposition inh)
CNC[C@H]1OCCCC[C@H](C)Oc2ccc(NS(=O)(=O)c3cccs3)cc2C(=O)N([C@@H](C)CO)C[C@H]1C	none (no result: FN deposition inh, EWS-Fli block)
COc1ccc(-c2ccc3c(c2)[C@H]2[C@H](CCN2S(=O)(=O)c2ccc(OC)cc2)[C@H](CO)N3C)cc1	PAX8 reporter 94.6 (no result: Env fusion inh)
C[C@@H]1CN([C@@H](C)CO)C(=O)c2cc(NC(=O)CCCN(C)C)ccc2O[C@@H]1CN(C)S(C)(=O)=O	none (no result: FGF22 binding, FN deposition inh, EWS-Fli block)
Cn1cccc1C(=O)NC(=O)CSc1cccc[n+]1[O-]	none (no result: FGF22 binding, EWS-Fli block)
CO[C@@H]1CN(C)C(=O)c2cc(NC(=O)Nc3ccc(Cl)cc3)ccc2OC[C@H](C)N(C)C[C@H]1C	Env fusion inh 59.9[16.7 µM] (no result: FGF22 binding)
COc1ccc(NC(=S)NCCCN2CCN(C3CCCCC3)CC2)cc1	Env fusion inh 62.8
CC(C)C[C@@]12C(=O)N(c3cccc(Br)c3)C(=O)N1[C@H](c1ccc(F)cc1)[C@@H]1C(=O)N(C3CCCCC3)C(=O)[C@@H]12	Env fusion inh 104 (no result: PGC1a acetyl inh)
Cc1noc(C)c1S(=O)(=O)Nc1cccc2c1O[C@H](CN(C)S(=O)(=O)c1ccccc1)[C@H](C)CN([C@@H](C)CO)C2=O	none (no result: FN deposition inh)
COc1ccc(NC(=O)c2ccc([N+](=O)[O-])o2)cc1	PAX8 reporter 76
Cc1c(CCOC(=O)CC23CC4CC(CC(C4)C2)C3)sc[n+]1CC(=O)c1ccc(Br)cc1	Env fusion inh 61 (no result: FGF22 binding, PAX8 reporter, EWS-Fli block)
CCOC(=O)c1c(C)[nH]c(C2=NNC(=Nc3ccccc3OC)SC2)c1C	PAX8 reporter 74.2
COC(=O)[C@]12CCCCC=C1N(CCC1=CCCCC1)C(=O)[C@H](CC(=O)N1CCN(C(=O)c3ccco3)CC1)C2	PAX8 reporter 79.0 (no result: PGC1a acetyl inh)
O=C(C[C@H]1CC[C@@H](NC(=O)c2cccc(F)c2)[C@H](CO)O1)NCc1ccc(Oc2ccccc2)cc1	Env fusion inh 69[16.7 µM] (no result: FN deposition inh)
O=C(C1CCCCC1)N1CCCC(c2nc3c(nnn3Cc3ccccc3)c(=O)[nH]2)C1 (stereo unspecified)	Env fusion inh 78.5 (no result: FGF22 binding, PAX8 reporter, FN deposition inh, EWS-Fli block, PGC1a acetyl inh)
O=C(Nc1cccc(Br)c1)c1ccc2c(c1)SC1=NS(=O)(=O)CCN12	PAX8 reporter 88.3
O=C(O)c1ccc(C2SCC(=O)N2Cc2ccco2)cc1 (stereo unspecified)	FGF22 binding 1.5
Cc1ccc(NC(=O)Nc2ccc(C(=O)N3CCOCC3)cc2)cc1	none (no result: FGF22 binding, EWS-Fli block)
C/C(=N\NC(=O)c1ccc(F)cc1)c1cccc(NC(=O)c2cccc(F)c2)c1	none (no result: FN deposition inh, EWS-Fli block, PGC1a acetyl inh)
CCOc1cc(NC(=S)NCC2CCCO2)c(OCC)cc1NC(=O)C1CC1 (stereo unspecified)	FGF22 binding 42.9 (no result: PGC1a acetyl inh)
O=C(Cc1ccccc1)N1CC[C@@H]2[C@H]1c1cc(-c3ccccc3)ccc1N[C@@H]2CO	PAX8 reporter 62.4 (no result: Env fusion inh)
COc1ccc(NC(=O)COC(=O)c2cccc(S(=O)(=O)N(C)C)c2)cc1	FGF22 binding 43 (no result: PGC1a acetyl inh)
